Assay outcomes (PubChem)
This is a sample that favours compounds with a hit; in the whole collection about 1.4% have one here.
FXIa inh 1536 – blocks human coagulation factor XIa protease activity; P03951; purified FXIa, Boc-Glu-Ala-Arg-AMC fluorogenic substrate; inhibition, % at 5 µM; 0.14% of 220,000 active;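 active means inhibition of at least 40%; inactive means inhibition below 40%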;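 further: fluorescence of freed AMC excited at 355 nm; 0% = enzyme without compound and 100% = no enzyme blank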
KLK5 inh – inhibitors of human kallikrein 5 | Q9Y337 | recombinant hK5, fluorogenic AMC substrate cleavage | inhibition, % at 5 µM | 0.59% of 210,000 active | AID 873;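 active means inhibition of 40% or more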;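 further: 0% = enzyme controls without compound and 100% = no-enzyme blanks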
Thrombin inh – thrombin (human) inhibition | P00734 | alpha-thrombin, Boc-VPR-AMC fluorogenic substrate cleavage | inhibition, % at 5 µM | 0.26% of 220,000 active | AID 1046;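 active means inhibition at or above 40%; inactive means inhibition below 40%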;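 further: 0% = enzyme with no compound and 100% = wells without enzyme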
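System – human alpha-thrombin protein · Reagent – Boc-VPR-AMC substrate, 15 µM final · Compound – 5 µM single dose in 0.2% DMSO · Schedule – reaction at room temperature · Technique – AMC fluorescence at 355 nm excitation and 460 nm emission · Read-out basis – % inhibition relative to enzyme controls and enzyme-free blanks · Control set – no-compound enzyme wells and no-enzyme blanks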
FXIIa inh 1536 – inhibitors of human coagulation factor XIIa; P00748; purified FXIIa, Boc-QGR-AMC fluorogenic substrate, 2 h; inhibition, % at 5 µM; 0.3% of 220,000 active; AID 800; in the data active means inhibition above about 40%;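 further: 0% = enzyme with no compound and 100% = blank without enzyme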
Target sequence (P00748 20-372 limits assumed): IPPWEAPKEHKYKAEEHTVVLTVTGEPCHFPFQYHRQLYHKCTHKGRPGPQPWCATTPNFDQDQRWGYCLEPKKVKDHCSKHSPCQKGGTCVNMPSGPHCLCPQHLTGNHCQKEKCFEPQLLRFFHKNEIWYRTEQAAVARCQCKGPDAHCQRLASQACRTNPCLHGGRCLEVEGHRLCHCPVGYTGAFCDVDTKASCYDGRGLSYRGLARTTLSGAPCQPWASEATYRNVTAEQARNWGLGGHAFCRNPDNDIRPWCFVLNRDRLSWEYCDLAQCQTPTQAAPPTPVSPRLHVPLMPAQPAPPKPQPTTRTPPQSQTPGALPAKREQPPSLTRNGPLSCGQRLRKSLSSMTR
Target sequence (P00748 373-615 limits assumed): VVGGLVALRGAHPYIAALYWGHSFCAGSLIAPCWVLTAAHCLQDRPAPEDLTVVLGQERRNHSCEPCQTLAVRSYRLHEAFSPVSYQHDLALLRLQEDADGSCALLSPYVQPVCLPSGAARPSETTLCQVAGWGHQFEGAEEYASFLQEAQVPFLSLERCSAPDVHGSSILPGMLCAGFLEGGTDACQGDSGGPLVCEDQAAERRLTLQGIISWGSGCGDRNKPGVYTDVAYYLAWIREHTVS
Calpain2 inh – inhibitors of pig calpain II; purified calpain II, fluorogenic peptide substrate, 30 min; inhibition, % at 16 µM; 0.37% of 220,000 active; AID 1236;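 active means inhibition above about 50%, limit read from the data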
* = called active by the depositor.

How did CCOC(=O)CSc1nnc(-c2ccco2)n1-c1ccc(C)cc1 do in these assays?
FXIa inh 1536: 1; KLK5 inh: 45*; Thrombin inh: 29; FXIIa inh 1536: 2; Calpain2 inh: 21

How did COC(=O)c1cccc(NC(=O)c2cccc(OC)c2)c1 do in these assays?
FXIa inh 1536: -8; KLK5 inh: -16; Thrombin inh: -10; FXIIa inh 1536: 1; Calpain2 inh: 53*

What do the screens show for `O=C(NCCN1C(=O)C2C3C=CC(C3)C2C1=O)Nc1ccccc1` (stereo unspecified)?
FXIa inh 1536: 5; KLK5 inh: 39; Thrombin inh: 18; FXIIa inh 1536: 107*; Calpain2 inh: 6

Results for C=CCNc1nc(NC(C)(C)CO)nc(OC)n1 ?
FXIa inh 1536: 46*; KLK5 inh: -9; Thrombin inh: 0; FXIIa inh 1536: 30; Calpain2 inh: 10

Results for N#Cc1ccsc1NC(=O)CN1CCCCCC1 ?
FXIa inh 1536: -12; KLK5 inh: -15; Thrombin inh: 2; FXIIa inh 1536: 3; Calpain2 inh: 0

What do the screens show for `COc1ccc(N(C(=O)c2ccco2)S(=O)(=O)c2cc(Cl)c(Cl)cc2Cl)cc1`?
FXIa inh 1536: 0; KLK5 inh: -9; Thrombin inh: -3; FXIIa inh 1536: 10; Calpain2 inh: 54*

What do the screens show for `NS(=O)(=O)c1ccc(CCNC(=O)CSc2nnc3ccccn23)cc1`?
FXIa inh 1536: 8; KLK5 inh: 5; Thrombin inh: -1; FXIIa inh 1536: 12; Calpain2 inh: 1

Results for O=C(NCCc1nnc2ccc(NCc3ccc(Cl)cc3)nn12)c1ccccc1 ?
FXIa inh 1536: -2; KLK5 inh: -14; Thrombin inh: 3; FXIIa inh 1536: 11; Calpain2 inh: 57*

Results for O=C1c2ccccc2C(=O)N1CCN1CCCCC1 ?
FXIa inh 1536: 1; KLK5 inh: 51*; Thrombin inh: 31; FXIIa inh 1536: 25; Calpain2 inh: 13

Results for C/C(=N\Nc1ccc2nncn2n1)c1cccs1 ?
FXIa inh 1536: 4; KLK5 inh: 4; Thrombin inh: -6; FXIIa inh 1536: 2; Calpain2 inh: 2

How did CC(=O)c1ccc(NC(=O)c2noc(C(C)C)c2[N+](=O)[O-])cc1 do in these assays?
FXIa inh 1536: 1; Thrombin inh: 0; FXIIa inh 1536: 10; Calpain2 inh: 95*

Results for CC1=NN(c2cccc(C(=O)O)c2)C(=O)/C1=C\C=C/c1ccccc1 ?
FXIa inh 1536: -8; KLK5 inh: -21; Thrombin inh: 2; FXIIa inh 1536: -3; Calpain2 inh: 1

Results for COc1ccc(N2C(=O)CC(Nc3cccc([N+](=O)[O-])c3)C2=O)cc1 (stereo unspecified) ?
FXIa inh 1536: 18; KLK5 inh: 42*; Thrombin inh: 17; FXIIa inh 1536: 44*; Calpain2 inh: 19

How did S=C(NCCc1ccccc1)Nc1ccc(Br)cn1 do in these assays?
FXIa inh 1536: 40*; KLK5 inh: 52*; Thrombin inh: 21; FXIIa inh 1536: 30; Calpain2 inh: 24

What do the screens show for `CC(Sc1nnc2ccccn12)C(=O)Nc1ccc(Cl)cn1` (stereo unspecified)?
FXIa inh 1536: 1; KLK5 inh: -8; Thrombin inh: -6; FXIIa inh 1536: 17; Calpain2 inh: 1

Results for CC1Cc2ccccc2N1C(=O)C1CCCCN1S(=O)(=O)c1ccccc1 (stereo unspecified) ?
FXIa inh 1536: 14; KLK5 inh: 41*; Thrombin inh: 32; FXIIa inh 1536: 31; Calpain2 inh: 28

How did O=C1CN(C(=O)COC(=O)c2oc3ccccc3c2COc2ccccc2)c2ccccc2N1 do in these assays?
FXIa inh 1536: 20; KLK5 inh: -17; Thrombin inh: 3; FXIIa inh 1536: 47*; Calpain2 inh: -47

How did Cc1ccsc1/C=N/NC(=O)c1ccc2c(c1)OCCO2 do in these assays?
FXIa inh 1536: 39; KLK5 inh: 18; Thrombin inh: 30; FXIIa inh 1536: 46*; Calpain2 inh: 27

How did COc1ccc(NC(=O)c2noc(C(C)C)c2[N+](=O)[O-])cc1 do in these assays?
FXIa inh 1536: 4; Thrombin inh: 2; FXIIa inh 1536: 13; Calpain2 inh: 53*

Results for CCC/S(C)=N/S(=O)(=O)c1ccc(C)cc1 (stereo unspecified) ?
FXIa inh 1536: 38; KLK5 inh: 48*; Thrombin inh: 10; FXIIa inh 1536: 11; Calpain2 inh: 19

How did CCOC(=O)c1[nH]c(C)c(C(=O)OCC(=O)N2CC(=O)Nc3ccccc32)c1C do in these assays?
FXIa inh 1536: 8; KLK5 inh: 42*; Thrombin inh: 8; FXIIa inh 1536: 29; Calpain2 inh: 28

What do the screens show for `CCSc1nnc(NC(=O)[C@H](C)N2C(=O)C3CC=CCC3C2=O)s1` (stereo partly specified)?
FXIa inh 1536: 56*; KLK5 inh: 46*; Thrombin inh: 15; FXIIa inh 1536: 33; Calpain2 inh: 19

How did Cc1ccc(CSc2ncnc3c2cnn3-c2ccc(C)cc2)cc1 do in these assays?
FXIa inh 1536: 22; KLK5 inh: 45*; Thrombin inh: 21; FXIIa inh 1536: 41*; Calpain2 inh: 14

How did COc1ccc(-c2nc(NC(=O)CCNC(=O)c3ccco3)sc2C)cc1 do in these assays?
FXIa inh 1536: -3; KLK5 inh: -9; Thrombin inh: -9; FXIIa inh 1536: 1; Calpain2 inh: 52*

Results for COc1ccc(OC)c(S(=O)(=O)N2CCCCCC2)c1 ?
FXIa inh 1536: 6; KLK5 inh: -20; Thrombin inh: 4; FXIIa inh 1536: 9; Calpain2 inh: 9

Results for CCNc1nc(SCC(=O)OC)nc(N2CCOCC2)n1 ?
FXIa inh 1536: -16; KLK5 inh: -12; Thrombin inh: -7; FXIIa inh 1536: 3; Calpain2 inh: -34

What do the screens show for `O=C(CCc1ccccc1)NCCc1nc2ccccc2[nH]1`?
FXIa inh 1536: -3; KLK5 inh: 2; Thrombin inh: -12; FXIIa inh 1536: 3; Calpain2 inh: -38

How did CC(=O)NCCOc1nc(N(C)C)nc(N2CCCCC2)n1 do in these assays?
FXIa inh 1536: -5; KLK5 inh: -10; Thrombin inh: -5; FXIIa inh 1536: 2; Calpain2 inh: -17

Results for O=C(COC(=O)CCC(NC(=O)OCc1ccccc1)C(=O)OCC(=O)Nc1ccccc1)Nc1ccccc1 (stereo unspecified) ?
FXIa inh 1536: 0; KLK5 inh: -6; Thrombin inh: -7; FXIIa inh 1536: -1; Calpain2 inh: 17

How did COc1cccc(N2CCN(C(=O)CN(C)S(=O)(=O)c3ccc4c(c3)CCC(=O)N4)CC2)c1 do in these assays?
FXIa inh 1536: 15; KLK5 inh: 2; Thrombin inh: -2; FXIIa inh 1536: 14; Calpain2 inh: 29

Results for COc1ccc(-c2cc(C(=O)Nc3c(C)nn(Cc4ccccc4)c3C)no2)cc1 ?
FXIa inh 1536: 0; KLK5 inh: -4; Thrombin inh: 2; FXIIa inh 1536: 12; Calpain2 inh: -22

How did O=C1CC(Sc2ccc(Cl)cc2)C(=O)N1c1ccc2c(c1)OCCO2 (stereo unspecified) do in these assays?
FXIa inh 1536: 44*; KLK5 inh: 53*; Thrombin inh: 37; FXIIa inh 1536: 17; Calpain2 inh: 22
